Where only a bound is given, the exact number is not on record here.

For test [1], the target named is T1, Kinesin-like protein KIF11 (Homo sapiens) (UniProt P52732).
T1 sequence (whole entry): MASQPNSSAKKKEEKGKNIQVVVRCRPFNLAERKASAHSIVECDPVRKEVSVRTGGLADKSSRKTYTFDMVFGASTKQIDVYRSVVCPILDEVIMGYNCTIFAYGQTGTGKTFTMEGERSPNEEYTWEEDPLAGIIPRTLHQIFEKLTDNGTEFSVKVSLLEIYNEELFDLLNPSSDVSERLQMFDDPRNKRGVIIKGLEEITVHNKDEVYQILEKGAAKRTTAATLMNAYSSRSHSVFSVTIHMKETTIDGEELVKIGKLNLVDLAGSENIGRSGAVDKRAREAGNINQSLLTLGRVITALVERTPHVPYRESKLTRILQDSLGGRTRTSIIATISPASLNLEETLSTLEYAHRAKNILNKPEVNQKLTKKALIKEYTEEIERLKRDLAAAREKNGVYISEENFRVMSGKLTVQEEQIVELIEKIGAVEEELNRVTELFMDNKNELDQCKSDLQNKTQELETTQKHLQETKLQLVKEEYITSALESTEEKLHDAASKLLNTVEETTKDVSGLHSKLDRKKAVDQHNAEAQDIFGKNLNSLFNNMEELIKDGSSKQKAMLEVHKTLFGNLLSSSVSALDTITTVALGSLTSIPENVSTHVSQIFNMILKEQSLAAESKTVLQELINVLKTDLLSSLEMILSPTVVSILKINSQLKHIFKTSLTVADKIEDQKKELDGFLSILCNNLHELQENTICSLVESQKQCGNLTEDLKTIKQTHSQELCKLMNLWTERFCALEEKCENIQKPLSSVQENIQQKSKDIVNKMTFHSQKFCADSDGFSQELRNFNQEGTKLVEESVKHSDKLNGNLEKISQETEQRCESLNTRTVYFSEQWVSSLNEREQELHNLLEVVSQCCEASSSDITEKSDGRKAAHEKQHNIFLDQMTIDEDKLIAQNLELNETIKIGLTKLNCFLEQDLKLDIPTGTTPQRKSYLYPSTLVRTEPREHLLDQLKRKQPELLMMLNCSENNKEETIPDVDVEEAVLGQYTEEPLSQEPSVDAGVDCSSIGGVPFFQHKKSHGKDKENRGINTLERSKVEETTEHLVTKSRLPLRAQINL
Kind of test: Inhibition of porcine brain microtubule-stimulated human recombinant GST-tagged Eg5 ATPase activity at 15 uM by microplate reader in presence of Mg2+ ATP relative to control. The procedure, abridged: (§1)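 Each kinesin motor domain was tested against MT-stimulated ATPase at 22 °C in triplicate, with compounds at 15 µM. Buffer was 7.5 mM PIPES-NaOH pH 7.0 with MgCl2, Taxol, ELIPA reagents and 1.25 mg/mL MTs. Reactions were started with 1 mM Mg2+ATP and read kinetically at 360 nm. Monastrol and AMP-PNP (1 mM) were the controls.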

In test [2] the target is T2, Chromosome-associated kinesin KIF4A (Homo sapiens) (UniProt O95239).
T2 sequence (whole entry): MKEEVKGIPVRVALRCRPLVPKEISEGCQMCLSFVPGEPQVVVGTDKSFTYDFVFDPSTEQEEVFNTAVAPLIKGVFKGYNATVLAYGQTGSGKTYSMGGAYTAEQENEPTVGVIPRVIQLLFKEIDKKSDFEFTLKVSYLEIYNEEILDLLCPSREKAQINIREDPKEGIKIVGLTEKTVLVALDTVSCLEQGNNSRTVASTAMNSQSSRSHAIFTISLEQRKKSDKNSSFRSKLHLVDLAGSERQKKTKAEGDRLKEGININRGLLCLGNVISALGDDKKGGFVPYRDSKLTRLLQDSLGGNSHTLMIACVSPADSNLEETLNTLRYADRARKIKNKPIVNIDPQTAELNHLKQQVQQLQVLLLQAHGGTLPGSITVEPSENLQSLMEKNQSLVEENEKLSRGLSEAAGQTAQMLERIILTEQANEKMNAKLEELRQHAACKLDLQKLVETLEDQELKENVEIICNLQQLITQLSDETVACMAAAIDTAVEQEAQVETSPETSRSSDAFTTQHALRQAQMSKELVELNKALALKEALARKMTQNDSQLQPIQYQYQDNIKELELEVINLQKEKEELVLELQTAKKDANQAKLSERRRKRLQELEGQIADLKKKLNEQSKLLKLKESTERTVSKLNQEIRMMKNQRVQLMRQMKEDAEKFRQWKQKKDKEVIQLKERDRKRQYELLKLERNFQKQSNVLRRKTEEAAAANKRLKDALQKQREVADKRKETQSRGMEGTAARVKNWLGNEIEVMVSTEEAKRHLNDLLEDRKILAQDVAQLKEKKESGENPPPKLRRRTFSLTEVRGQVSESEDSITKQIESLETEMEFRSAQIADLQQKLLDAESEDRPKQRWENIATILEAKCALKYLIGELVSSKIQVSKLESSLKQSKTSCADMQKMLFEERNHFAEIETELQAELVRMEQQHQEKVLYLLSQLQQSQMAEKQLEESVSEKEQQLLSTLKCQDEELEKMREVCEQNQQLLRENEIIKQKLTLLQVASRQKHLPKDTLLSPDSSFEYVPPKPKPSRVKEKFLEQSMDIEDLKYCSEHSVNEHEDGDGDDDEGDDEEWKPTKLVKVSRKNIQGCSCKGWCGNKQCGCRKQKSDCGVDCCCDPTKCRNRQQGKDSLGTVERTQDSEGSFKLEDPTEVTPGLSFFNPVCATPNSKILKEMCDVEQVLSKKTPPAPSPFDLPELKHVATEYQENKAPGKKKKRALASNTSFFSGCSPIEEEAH
Briefly: Inhibition of porcine brain microtubule-stimulated human recombinant GST-tagged Kif4A ATPase activity at 15 uM by microplate reader in presence of Mg2+ ATP relative to control. The procedure, abridged:
as §1

Take `COc1ccc2c(/C(C#N)=C/c3cccnc3)c[nH]c2c1`: the inhibition in test [1] and in test [2] was below 20% throughout.
In the case of `N#C/C(=C\c1ccc2c(c1)OCO2)c1c[nH]c2ccccc12`, the inhibition in test [1] and in test [2] was below 20% each time.
On to `COc1ccc2[nH]cc(/C(C#N)=C/c3cccnc3)c2c1`, for which the inhibition in test [1] and in test [2] was below 20% in each case.
Turning to `COc1cccc2[nH]cc(/C(C#N)=C/c3cccnc3)c12`, the inhibition in test [1] and in test [2] was below 20% each time.
In the case of `CCOC(=O)C1=C(C)NC(=S)NC1c1cccc(O)c1` (configuration not stated), the inhibition (as a rule, the percentage by which the read-out fell short of the control) in test [1] is above 30%; in test [2], below 20%.
Turning to `N#C/C(=C\c1cccnc1)c1c[nH]c2ccc(OCc3ccccc3)cc12`, the inhibition in test [1] and in test [2] was below 20% throughout.
